Assay results published in ChEMBL document CHEMBL1157410, “7-aryl 1,5-dihydro-benzo[e][1,4]oxazepin-2-ones and analogs as non-steroidal progesterone receptor antagonists” (Bioorg Med Chem, 2008).
Activity calls are given as the source filed them. No cut-off for these calls is given here.

What was measured:
[1] = target: T1, Estrogen receptor (Homo sapiens) (UniProt P03372); assay: Antagonist activity at cloned estrogen receptor-ligand binding domain expressed in african green monkey COS7 cells by GAL4 luciferase reporter assay upto 10 uM; assay type: cell-based; conditions: COS-7
T1 sequence (whole entry): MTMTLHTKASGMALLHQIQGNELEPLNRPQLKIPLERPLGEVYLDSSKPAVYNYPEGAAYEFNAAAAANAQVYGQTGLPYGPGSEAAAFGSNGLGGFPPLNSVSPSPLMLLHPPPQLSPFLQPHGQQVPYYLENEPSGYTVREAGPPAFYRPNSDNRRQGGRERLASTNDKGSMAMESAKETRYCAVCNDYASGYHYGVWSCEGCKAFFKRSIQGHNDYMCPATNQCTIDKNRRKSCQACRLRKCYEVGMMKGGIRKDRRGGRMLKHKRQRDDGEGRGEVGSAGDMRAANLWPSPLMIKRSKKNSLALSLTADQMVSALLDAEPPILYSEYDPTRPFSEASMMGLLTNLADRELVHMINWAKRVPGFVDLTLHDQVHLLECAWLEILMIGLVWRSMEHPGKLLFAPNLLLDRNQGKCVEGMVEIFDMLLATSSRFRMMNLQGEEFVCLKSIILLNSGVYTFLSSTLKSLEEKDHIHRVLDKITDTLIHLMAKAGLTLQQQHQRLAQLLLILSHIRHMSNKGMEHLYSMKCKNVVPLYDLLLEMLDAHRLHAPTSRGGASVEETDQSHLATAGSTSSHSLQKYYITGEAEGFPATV
In short: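 COS-7 cells in phenol red-free DMEM with 10% charcoal/dextran-treated FBS were transfected for 16 h with a GAL4-DBD/receptor-LBD fusion plasmid and a GAL4_UAS (5 copies, E1b TATA) luciferase reporter, 50 ng/well each. Cells were then given compound for 20 h, and luciferase activity was read from cell lysates by luminometer.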

[2] = target: T2, Glucocorticoid receptor (Homo sapiens, UniProt P04150); assay: Antagonist activity at cloned glucocorticoid receptor-ligand binding domain expressed in african green monkey COS7 cells by GAL4 luciferase reporter assay; assay type: cell-based, COS-7
T2 sequence (P04150 whole entry): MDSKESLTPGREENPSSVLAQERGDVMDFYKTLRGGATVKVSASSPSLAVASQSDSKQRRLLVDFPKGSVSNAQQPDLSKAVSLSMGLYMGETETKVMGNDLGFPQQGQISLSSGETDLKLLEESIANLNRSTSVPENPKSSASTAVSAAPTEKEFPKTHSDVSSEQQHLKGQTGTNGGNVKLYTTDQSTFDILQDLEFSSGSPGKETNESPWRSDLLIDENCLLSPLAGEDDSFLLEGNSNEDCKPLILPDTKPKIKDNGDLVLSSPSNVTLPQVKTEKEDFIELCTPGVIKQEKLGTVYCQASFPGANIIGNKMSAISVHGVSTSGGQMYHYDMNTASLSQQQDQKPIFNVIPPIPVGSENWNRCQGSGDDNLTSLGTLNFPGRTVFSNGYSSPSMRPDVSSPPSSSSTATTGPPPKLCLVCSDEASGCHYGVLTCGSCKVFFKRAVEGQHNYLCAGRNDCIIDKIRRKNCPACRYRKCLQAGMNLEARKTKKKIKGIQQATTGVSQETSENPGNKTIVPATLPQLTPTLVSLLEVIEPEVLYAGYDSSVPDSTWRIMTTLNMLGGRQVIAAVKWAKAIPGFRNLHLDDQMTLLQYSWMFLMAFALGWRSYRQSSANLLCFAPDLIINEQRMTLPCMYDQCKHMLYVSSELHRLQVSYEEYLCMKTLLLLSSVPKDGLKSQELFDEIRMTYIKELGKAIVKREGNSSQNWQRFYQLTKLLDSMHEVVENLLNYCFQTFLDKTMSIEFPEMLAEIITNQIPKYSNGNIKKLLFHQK

[3] = target: T3, Mineralocorticoid receptor (Homo sapiens) (UniProt P08235); assay: (§1) Antagonist activity at cloned mineralocorticoid receptor-ligand binding domain expressed in african green monkey COS7 cells by GAL4 luciferase reporter assay; assay type: cell-based; conditions: COS-7; concentration not given here
T3 sequence (whole entry): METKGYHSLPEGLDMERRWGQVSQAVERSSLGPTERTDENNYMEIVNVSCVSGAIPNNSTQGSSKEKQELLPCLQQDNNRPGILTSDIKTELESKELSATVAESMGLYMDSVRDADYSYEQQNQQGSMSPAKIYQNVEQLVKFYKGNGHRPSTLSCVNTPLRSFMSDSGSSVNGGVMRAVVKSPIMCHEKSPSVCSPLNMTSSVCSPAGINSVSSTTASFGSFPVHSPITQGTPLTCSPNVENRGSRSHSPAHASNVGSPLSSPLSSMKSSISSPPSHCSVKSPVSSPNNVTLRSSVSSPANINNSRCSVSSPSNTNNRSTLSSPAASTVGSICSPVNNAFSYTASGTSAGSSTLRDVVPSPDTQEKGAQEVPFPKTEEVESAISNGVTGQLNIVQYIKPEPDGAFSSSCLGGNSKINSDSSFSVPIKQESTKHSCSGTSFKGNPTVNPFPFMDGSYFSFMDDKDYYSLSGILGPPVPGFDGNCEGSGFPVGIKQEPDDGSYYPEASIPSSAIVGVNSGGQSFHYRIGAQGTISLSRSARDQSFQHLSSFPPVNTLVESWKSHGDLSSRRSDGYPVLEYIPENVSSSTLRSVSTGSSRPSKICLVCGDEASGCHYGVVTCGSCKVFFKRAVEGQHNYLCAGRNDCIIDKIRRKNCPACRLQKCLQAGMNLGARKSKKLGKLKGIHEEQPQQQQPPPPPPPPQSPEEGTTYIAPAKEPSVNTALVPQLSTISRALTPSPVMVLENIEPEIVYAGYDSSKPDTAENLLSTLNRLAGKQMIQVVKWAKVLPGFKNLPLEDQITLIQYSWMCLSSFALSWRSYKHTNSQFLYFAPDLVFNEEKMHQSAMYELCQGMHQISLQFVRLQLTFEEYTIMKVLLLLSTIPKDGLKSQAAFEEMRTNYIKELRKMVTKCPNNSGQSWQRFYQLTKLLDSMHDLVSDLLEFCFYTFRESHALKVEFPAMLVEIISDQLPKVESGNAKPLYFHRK
In short: (§2)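 GAL4 DNA-binding domain fused to receptor ligand-binding domain, one-hybrid format. LBD fusion and GAL4_UAS (5 copies, E1b minimal TATA) luciferase reporter plasmids, 50 ng/well each, transfected 16 h into COS-7 cells. Cells grown in phenol red-free DMEM with 10% charcoal/dextran-treated FBS. Compound exposure 20 h, then luciferase read on lysates. Mean of at least duplicate determinations.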

[4] = target: T4, Mineralocorticoid receptor (Homo sapiens, UniProt P08235); assay: as §1; assay type: cell-based, COS-7; in short: as §2
T4 sequence (P08235 whole entry): T3 sequence (whole entry)

Activity [1]	IC50 [2] [nM]	inhibition [3] [%]	IC50 [4] [nM]	Compound
inactive	1300	60	> 3000	N#Cc1cc(F)cc(-c2ccc3c(c2)C(c2ccco2)(c2ccco2)OCC(=O)N3)c1
inactive	> 3000	32	> 3000	CC1(C)OCC(=O)Nc2ccc(-c3cc(F)cc(C#N)c3)cc21

Compound	Activity [1]	IC50 [2] [nM]	inhibition [3] [%]	IC50 [4] [nM]
CCC1(c2ccco2)OCC(=O)Nc2ccc(-c3cc(F)cc(C#N)c3)cc21 (configuration not stated)	inactive	190	82	> 3000
